Source: ChEMBL document CHEMBL3045003, “Divalent and oxabridged neonicotinoids constructed by dialdehydes and nitromethylene analogues of imidacloprid: design, synthesis, crystal structure, and insecticidal activities” (2010)

Assays:
Format in all cases: functional
[1] = tested on: Aphis craccivora; test: Insecticidal activity against apterous adult stage of Aphis craccivora (cowpea aphid) in horsebean leaves assessed as mortality at 500 mg/l at 25 +/-1 degC treated for 5 secs measured after 24 hr by leaf-dip method
In short: (§1)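 Leaf-dip assay: horsebean leaves carrying 40-60 apterous adults were dipped in diluted compound, excess liquid was blotted off with filter paper, and they were held at 25 ± 1 °C, 50% RH. Controls were water containing Triton X-100. Mortality was scored 24 h after treatment, with three repetitions per treatment. Data were adjusted and subjected to probit analysis.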

[2] = tested on: Mythimna separata; test: Insecticidal activity against second instar larval stage of Mythimna separata (Oriental armyworm) in compound pretreated corn leaves assessed as mortality at 500 mg/l at 25 +/-1 degC after 48 hr
[3] = tested on: Aphis craccivora; test: Insecticidal activity against apterous adult stage of Aphis craccivora (cowpea aphid) in horsebean leaves assessed as mortality at 25 +/-1 degC treated for 5 secs measured after 24 hr by leaf-dip method; in short: as §1
[4] = tested on: Mythimna separata; test: Insecticidal activity against second instar larval stage of Mythimna separata (Oriental armyworm) in compound pretreated corn leaves assessed as mortality at 25 +/-1degC after 48 hr
[5] = tested on: Nilaparvata lugens; test: Toxicity ratio of imidacloprid LC50 to compound LC50 for macropterous adult stage of imidaclopride-sensitive Nilaparvata lugens (brown planthopper) after 48 hr by microtopical application technique
In short: (§2)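 Toxic ratio is imidacloprid's baseline-toxicity LC50 divided by the compound's LC50. LC50 values come from topical application of acetone solutions (0.08 μL droplet, prothorax notum, CO2 anesthesia) to unmated macropterous females aged 2-3 days, about 30 per concentration, three repeats. Insects were reared on seedlings at 25 ± 1 °C, and values were derived by probit analysis.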

[6] = tested on: Nilaparvata lugens; test: (§3) Insecticidal activity against macropterous adult stage of imidaclopride-sensitive Nilaparvata lugens (brown planthopper) assessed as concentration required to induce mortality per pest at 25 +/-1 degC applied topically to the prothorax notum of insect prior to rearing on rice seedlings measured after 48 hr by microtopical application technique
In short: (§4)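 Microtopical application on unmated macropterous adult females aged 2-3 days. Compounds were serially diluted in acetone, and a 0.08 μL droplet was applied to the prothorax notum under CO2 anesthesia. About 30 insects were used per concentration, with three repeats; controls received acetone. Insects were then reared on soilless seedlings at 25 ± 1 °C, 16/8 h light/dark. LC50 (ng/pest) was obtained from probit regression lines.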

[7] = tested on: Nilaparvata lugens; test: as §3, with “imidaclopride-resistant” for “imidaclopride-sensitive”; in short: as §4
[8] = tested on: Nilaparvata lugens; test: Toxicity ratio of imidacloprid LC50 to compound LC50 for macropterous adult stage of imidaclopride-resistant Nilaparvata lugens (brown planthopper) after 48 hr by microtopical application technique; in short: as §2

Structure (SMILES) | mortality at 500 µg/mL [1] [%] | mortality at 500 µg/mL [2] [%] | LC50 [3] [µM] | LC50 [4] [µM] | RatioLC50 [5] | LC50 [6] [ng] | LC50 [7] [ng] | RatioLC50 [8]
O=[N+]([O-])C1=C2N(Cc3ccccc3)CCN2[C@@H]2CC[C@H]1O2 | 13.6 | 0 |  |  |  |  |  | 
O=[N+]([O-])/C(=C/C/C=C(\C1=NCCN1Cc1ccc(Cl)nc1)[N+](=O)[O-])C1=NCCN1Cc1ccc(Cl)nc1 | 100 | 100 | 9.51 | 28 |  |  |  | 
O=[N+]([O-])C1=C2N(Cc3ccc(Cl)cc3)CCN2[C@@H]2CC[C@H]1O2 | 95.7 | 0 |  |  |  |  |  | 
O=[N+]([O-])/C=C1/NCCN1Cc1ccc(Cl)nc1 | 100 | 100 | 5.12 | 70.9 |  |  |  | 
COC(/C=C(\C1=NCCN1Cc1ccc(Cl)nc1)[N+](=O)[O-])/C(=C1\NCCN1Cc1ccc(Cl)nc1)[N+](=O)[O-] (configuration not stated) | 97.7 | 100 |  |  |  |  |  | 
O=[N+]([O-])/C(=C1/NCCN1Cc1ccc(Cl)nc1)C(O)/C=C(\C1=NCCN1Cc1ccc(Cl)nc1)[N+](=O)[O-] (configuration not stated) | 78.1 | 100 |  | 195 |  |  |  | 
O=[N+]([O-])/N=C1\NCCN1Cc1ccc(Cl)nc1 [IMIDACLOPRID] | 100 | 100 | 35 | 125 | 1 | 0.1316 | 22.1614 | 1
O=[N+]([O-])C1=C2N(Cc3ccc(Cl)nc3)CCN2[C@@H]2CC[C@H]1O2 | 100 | 100 | 4.71 | 38.7 | 1.77 | 0.0742 | 0.4925 | 40.4
O=[N+]([O-])C1=C2N(Cc3cnc(Cl)s3)CCN2[C@@H]2CC[C@H]1O2 | 100 | 100 | 8.83 | 49.6 |  |  |  | 
